# According to ChEMBL document CHEMBL4834402, “Discovery of TAK-981, a First-in-Class Inhibitor of SUMO-Activating Enzyme for the Treatment of Cancer” (J Med Chem, 2021):
# Activity calls are given as the source filed them. No cut-off for these calls is given here.
# Legend:
# [1] = AUC in rat plasma at 1 mg/kg, iv; type: ADME, organism-based; parameters: dose 1 mg/kg
# [2] = AUC in rat blood at 1 mg/kg, iv; type: ADME, organism-based; parameters: dose 1 mg/kg
# [3] = AUC in rat plasma at 10 mg/kg, po; type: ADME, organism-based; parameters: dose 10 mg/kg
# SUMO-activating enzyme [4] = molecular target: T1, SUMO-activating enzyme (Homo sapiens, UniProt Q9UBT2); test: Inhibition of recombinant SAE (unknown origin) assessed as reduction in transfer of SUMO1 to UBC9 using SUMO1 as a substrate in presence of ATP at Km concentration by HTRF assay; type: protein-complex assay
# T1 sequence (Q9UBE0 whole entry): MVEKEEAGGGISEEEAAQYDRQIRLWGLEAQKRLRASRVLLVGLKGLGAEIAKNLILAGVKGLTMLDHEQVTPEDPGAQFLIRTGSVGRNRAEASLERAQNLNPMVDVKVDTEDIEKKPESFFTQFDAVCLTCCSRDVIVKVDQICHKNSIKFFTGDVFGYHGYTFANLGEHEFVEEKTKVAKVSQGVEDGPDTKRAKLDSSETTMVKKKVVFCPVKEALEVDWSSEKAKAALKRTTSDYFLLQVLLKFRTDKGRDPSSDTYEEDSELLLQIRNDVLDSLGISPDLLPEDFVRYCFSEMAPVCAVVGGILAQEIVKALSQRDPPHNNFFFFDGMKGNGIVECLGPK
# T1 sequence (Q9UBT2 whole entry): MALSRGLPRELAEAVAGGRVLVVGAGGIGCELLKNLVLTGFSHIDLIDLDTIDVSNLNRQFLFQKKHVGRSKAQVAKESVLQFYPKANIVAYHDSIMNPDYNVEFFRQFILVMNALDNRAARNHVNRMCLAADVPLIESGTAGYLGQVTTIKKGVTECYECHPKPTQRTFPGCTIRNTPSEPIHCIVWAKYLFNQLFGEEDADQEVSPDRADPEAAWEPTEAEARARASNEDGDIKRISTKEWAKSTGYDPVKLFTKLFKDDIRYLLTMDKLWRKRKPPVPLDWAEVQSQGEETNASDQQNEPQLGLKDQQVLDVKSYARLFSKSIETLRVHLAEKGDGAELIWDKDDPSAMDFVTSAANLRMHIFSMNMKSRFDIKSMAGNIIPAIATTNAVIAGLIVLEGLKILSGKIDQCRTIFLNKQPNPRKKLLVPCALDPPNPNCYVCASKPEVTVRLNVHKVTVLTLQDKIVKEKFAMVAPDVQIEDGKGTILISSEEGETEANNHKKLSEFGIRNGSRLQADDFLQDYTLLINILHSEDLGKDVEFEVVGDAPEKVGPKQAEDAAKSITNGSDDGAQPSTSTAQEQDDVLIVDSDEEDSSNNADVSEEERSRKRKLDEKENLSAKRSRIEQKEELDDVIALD
# Procedure, shortened: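 HTRF transthiolation assay measuring transfer of SUMO1 to UBC9, the E2 for SAE.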
# [5] = Inhibition of recombinant UAE (unknown origin) in presence of ATP at Km concentration by HTRF assay; parameters: species or system Homo sapiens
# [6] = Lipophilicity, logD of compound at pH 7.4; type: physicochemical; settings: buffer
# SUMO-activating enzyme [7] = molecular target: T1, SUMO-activating enzyme; test: Inhibition of SAE in human HCT116 cells assessed as redistribution of SUMO2/3 proteins from nucleus to cytosol preincubated for 2 hrs followed by compound washout and measured after 8 hrs by immunofluorescence assay; type: cell-based, HCT-116
# Procedure, shortened: (§1)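 Washout format of the SUMO2/3 immunofluorescence assay in HCT116 cells. Cells were exposed to a range of concentrations for 2 h, then washed free of compound.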
# SUMO-activating enzyme [8] = molecular target: T1, SUMO-activating enzyme; test: Inhibition of SAE in human HCT116 cells assessed as redistribution of SUMO2/3 proteins from nucleus to cytosol preincubated for 2 hrs followed by compound washout and measured immediately by immunofluorescence assay; type: cell-based, HCT-116; procedure, shortened: as §1
# [9] = Half life in rat plasma at 1 mg/kg, iv; type: ADME, organism-based
# [10] = Dissociation constant , pKa of the compound; type: physicochemical
# HCT-116 [11] = test: Cytotoxicity against human HCT116 cells assessed as reduction in cell viability after 72 hrs by CellTiter-Glo luminescent assay; type: functional, cell-based; settings: HCT-116, 72 h
# OCI-Ly10 [12] = test: Antitumor activity against human OCI-Ly10 cells xenografted in CB17 SCID mouse assessed as tumor growth inhibition at 50 mg/kg, iv administered thrice per week for 21 days and measured twice weekly; type: functional, organism-based; settings: time 21.0 day
# Procedure, shortened: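 Female CB17 SCID mice carrying OCI-Ly10 tumors (~200 mm3) were randomized, n = 8/group, with treatment from Day 1. Schedules were QD x21 (Days 1–21) or QD x3/week (three consecutive dosing days, four off). Tumor volume was measured twice weekly.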
# [13] = molecular target: T2, SUMO-activating enzyme (Homo sapiens) (UniProt Q9UBE0+Q9UBT2); test: Inhibition of SAE in human HCT116 cells xenografted in NCr nude mouse assessed as improvement in SUMO-inhibitor adduct durability at 50 mg/kg, iv and measured up to 16 hrs by mass spectrometry; type: organism-based; settings: HCT-116
# Procedure, shortened: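 Single IV dose at t = 0 to female Ncr nude mice bearing HCT-116 tumors, n = 3 per time point. Tumors harvested 2, 4, 8 and 16 h post-injection. Read-out is the adduct/SAE ratio: quantity of SUMO-compound adduct over quantity of total SAE enzyme, both measured by mass spectrometry. Values are averaged per time point.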
# [14] = Apparent permeability across apical to basolateral side in human Caco2 cells; type: ADME, cell-based; settings: Caco-2
# [15] = Clearance in rat blood at 1 mg/kg, iv; type: ADME, organism-based; settings: in vivo
# [16] = molecular target: T2, SUMO-activating enzyme (Homo sapiens); test: Inhibition of SAE in human OCI-Ly10 cells xenografted in NCr nude mouse assessed as reduction in SUMO2/3 protein conjugates at 25 mg/kg, iv and measured up to 24 hrs by immunohistochemistry analysis; type: organism-based; settings: HCT-116, time hrs <=24
# [17] = Solubility of compound in 10% hydroxypropyl-beta-cyclodextrin after 24 hrs; type: physicochemical
# HCT-116 [18] = test: Antitumor activity against human HCT-116 cells xenografted in Ncr/nude mouse assessed as tumor growth inhibition at 50 mg/kg, iv administered thrice per week for 21 days and measured twice weekly; type: functional, organism-based; settings: time 21.0 day
# Procedure, shortened: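 Female Ncr/nude mice carrying HCT-116 tumors (~200 mm3) were randomized, n = 8/group, with treatment from Day 1. Schedules were QD x21 (Days 1–21) or QD x3/week (three consecutive dosing days, four off). Tumor volume was measured twice weekly.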
# SUMO-activating enzyme [19] = molecular target: T1, SUMO-activating enzyme; test: Inhibition of SAE in human HCT116 cells assessed as reduction in redistribution of SUMO2/3 proteins from nucleus to cytosol incubated for 4 hrs by immunofluorescence assay; type: cell-based, HCT-116
# Procedure, shortened: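 HCT-116 cells exposed to compound across a concentration range for 4 h, then stained with anti-SUMO2/3 monoclonal antibody. Automated imaging scored the nuclear (inner) to cytoplasmic (outer) SUMO2/3 ratio. IC50 taken from the dose response.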
# [20] = Volume of distribution at steady state in rat blood at 1 mg/kg, iv; type: ADME, organism-based; settings: read-out: Vdss
# [21] = AUC in rat blood at 10 mg/kg, po; type: ADME, organism-based; parameters: dose 10 mg/kg
# Carbonic anhydrase 1 = Carbonic anhydrase 1 (Homo sapiens, UniProt P00915); test: Inhibition of human erythrocyte CA1 using fluorescein diacetate as substrate at […] by fluorometric esterase assay
# Carbonic anhydrase 1, sequence (P00915 whole entry): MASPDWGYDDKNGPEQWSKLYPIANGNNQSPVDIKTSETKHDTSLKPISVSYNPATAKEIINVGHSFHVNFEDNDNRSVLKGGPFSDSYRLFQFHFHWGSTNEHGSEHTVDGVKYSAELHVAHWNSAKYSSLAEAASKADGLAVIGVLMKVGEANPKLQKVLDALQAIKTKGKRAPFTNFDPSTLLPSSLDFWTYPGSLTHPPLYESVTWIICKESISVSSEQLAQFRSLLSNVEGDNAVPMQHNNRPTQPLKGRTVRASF
# [22] = Oral bioavailability in rat plasma at 10 mg/kg; type: ADME, organism-based
# [23] = Oral bioavailability in rat blood at 10 mg/kg; type: ADME, organism-based
# [24] = Clearance in rat plasma at 1 mg/kg, iv; type: ADME, organism-based; settings: in vivo
# Carbonic anhydrase 2 = Carbonic anhydrase 2 (Homo sapiens, UniProt P00918); test: Inhibition of recombinant human CA2 expressed in Escherichia coli using fluorescein diacetate as substrate at […] by fluorometric esterase assay
# OCI-Ly10 [25] = test: Cytotoxicity against human OCI-LY10 cells assessed as reduction in cell viability after 72 hrs by CellTiter-Glo luminescent assay; type: functional, cell-based; settings: OCI-Ly10, 72 h
# [26] = Apparent permeability across basolateral to apical side in human Caco2 cells; type: ADME, cell-based; settings: Caco-2
smiles,measurement,setting,value
Cc1sc(C(=O)c2cncnc2N[C@@H]2C[C@H](COS(N)(=O)=O)[C@@H](O)C2)cc1[C@@H]1NCCc2ccc(Cl)cc21,AUC,[1],0.5 µM·h
same,AUC,[2],31.2 µM·h
same,AUC,[3],0.3 µM·h
same,IC50,SUMO-activating enzyme [4],1 nM
same,IC50,[5],> 1000 nM
same,logD,[6],2.1
same,IC50,SUMO-activating enzyme [7],46 nM
same,IC50,SUMO-activating enzyme [8],32 nM
same,half-life,[9],2.1 h
same,pKa,[10],3.6
same,EC50,HCT-116 [11],63 nM
same,Activity,OCI-Ly10 [12],Active
same,inhibition,[13],Active
same,Papp A→B,[14],0.3 ×10⁻⁶ cm/s
same,clearance,[15],1.67 mL/min/kg
same,inhibition,[16],Active
same,solubility at 24 h,[17],20 mg/mL
same,Activity,HCT-116 [18],Active
same,IC50,SUMO-activating enzyme [19],15 nM
same,Vd,[20],0.2 L/kg
same,AUC,[21],32 µM·h
same,IC50,Carbonic anhydrase 1,90 nM
same,bioavailability,[22],7.3%
same,bioavailability,[23],10%
same,clearance,[24],61.7 mL/min/kg
same,IC50,Carbonic anhydrase 2,20 nM
same,EC50,OCI-Ly10 [25],4 nM
same,Papp B→A,[26],46 ×10⁻⁶ cm/s
